Measured values reported in ChEMBL document CHEMBL4732257, “The optimization and characterization of functionalized sulfonamides derived from sulfaphenazole against Mycobacterium tuberculosis with reduced CYP 2C9 inhibition” (Bioorg Med Chem Lett, 2021).
Values after ≈ are worked out from the molar mass of the structure shown.

Assays:
[1] = tested on: Mycobacterium tuberculosis; assay: Antimycobacterial activity against Mycobacterium tuberculosis H37Rv assessed as bacterial growth inhibition; assay type: functional
CYP2C9 = CYP2C9 (Homo sapiens, UniProt P11712); assay: Inhibition of CYP2C9 (unknown origin) at 0.5 uM relative to control; assay type: ADME
Vero = assay: Cytotoxicity against African green monkey Vero cells assessed as reduction in cell viability; assay type: cell-based; details: Chlorocebus sabaeus
Procedure, shortened: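 Vero cells exposed to the compounds; IC50 taken as the concentration inhibiting 50% of cell growth relative to an untreated control.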

Cytochrome P450 2C9 = Cytochrome P450 2C9 (Homo sapiens, UniProt P11712); assay: Inhibition of CYP2C9 (unknown origin); assay type: ADME
Cytochrome P450 2C9, sequence (P11712 whole entry): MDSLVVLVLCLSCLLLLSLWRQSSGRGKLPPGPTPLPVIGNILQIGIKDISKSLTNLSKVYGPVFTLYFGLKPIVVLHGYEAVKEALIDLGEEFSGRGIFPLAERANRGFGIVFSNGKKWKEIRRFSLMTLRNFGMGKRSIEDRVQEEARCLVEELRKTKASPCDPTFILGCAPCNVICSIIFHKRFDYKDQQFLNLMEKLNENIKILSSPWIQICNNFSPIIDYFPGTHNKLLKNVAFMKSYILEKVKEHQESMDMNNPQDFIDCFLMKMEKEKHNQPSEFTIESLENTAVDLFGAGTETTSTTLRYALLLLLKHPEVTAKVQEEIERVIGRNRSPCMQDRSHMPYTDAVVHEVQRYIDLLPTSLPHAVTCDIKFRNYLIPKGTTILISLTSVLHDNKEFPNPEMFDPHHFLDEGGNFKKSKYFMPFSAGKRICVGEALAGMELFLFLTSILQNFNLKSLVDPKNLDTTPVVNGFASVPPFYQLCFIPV

CYP2C9, sequence (P11712 whole entry): as above

Row | Structure (SMILES) | MIC90 [1] [µg/mL] | other results
1 | Nc1ccc(S(=O)(=O)Nc2nc3ccccc3o2)cc1 | > 32 | 
2 | CN(c1ccnn1-c1ccccc1)S(=O)(=O)c1ccc(N)cc1 | > 32 | 
3 | Cc1ccc(-c2ccc(-n3nccc3NS(=O)(=O)c3ccc(N)cc3)cc2)cc1 | 31 (≈ 76.7 µM) | inhibition at 0.5 µM (CYP2C9): 2.2%
4 | Nc1ccc(S(=O)(=O)Nc2ccc3cnn(-c4ccccc4)c3c2)cc1 | > 32 | 
5 | Nc1ccc(S(=O)(=O)Nc2nc3ccccc3s2)cc1 | 14.3 (≈ 46.7 µM) | inhibition at 0.5 µM (CYP2C9): 4.8%
6 | Nc1ccc(S(=O)(=O)Nc2ccnn2-c2ccc([N+](=O)[O-])cc2)cc1 | 10.3 (≈ 28.7 µM) | 
7 | Nc1ccc(S(=O)(=O)Nc2cc(-c3ccccc3)nn2-c2ccccc2)cc1 | > 32 | 
8 | Nc1ccc(S(=O)(=O)Nc2ccc3scnc3c2)cc1 | > 32 | 
9 | CNc1ccc(S(=O)(=O)Nc2ccnn2-c2ccccc2)cc1 | > 32 | 
10 | CC(C)(C)c1cc(NS(=O)(=O)c2ccc(N)cc2)n(-c2ccccc2)n1 | > 32 | 
11 | Cc1ccc(C)c(-n2nccc2NS(=O)(=O)c2ccc(N)cc2)c1 | > 32 | 
12 | Nc1ccc(S(=O)(=O)Nc2ccnn2-c2ccc(C(F)(F)F)cc2)cc1 | > 32 | 
13 | O=C(c1ccc(S(=O)(=O)Nc2ccnn2-c2ccccc2)cc1)N1CCNCC1 | > 32 | 
14 | Nc1ccc(S(=O)(=O)Nc2nc3ccc(-c4ccccc4)cc3s2)cc1 | > 32 | 
15 | Nc1ccc(S(=O)(=O)Nc2ccnn2-c2ccc(-c3ccccc3)cc2)cc1 | > 32 | 
16 | O=C(c1ccc(S(=O)(=O)Nc2ccnn2-c2ccccc2)cc1)N1CCCCC1 | 30.1 (≈ 73.4 µM) | inhibition at 0.5 µM (CYP2C9): 0.2%
17 | COc1ccc(-c2ccc(-n3nccc3NS(=O)(=O)c3ccc(N)cc3)cc2)cc1 | > 32 | 
18 | COc1ccc(-c2ccc3nc(NS(=O)(=O)c4ccc(N)cc4)sc3c2)cc1 | > 32 | 
19 | O=S(=O)(Nc1ccnn1-c1ccccc1)c1ccc(N2CCCCC2)cc1 | > 32 | 
20 | CC(=O)Nc1ccc(S(=O)(=O)Nc2ccnn2-c2ccccc2)cc1 | > 32 | 

Row | Structure (SMILES) | MIC90 [1] [µg/mL] | other results
21 | Nc1ccc(S(=O)(=O)Nc2ccnn2Cc2ccccc2)cc1 | > 32 | 
22 | Nc1ccc(S(=O)(=O)Nc2ccnn2-c2ccccc2)cc1F | > 32 | 
23 | Cc1cccc(-n2nccc2NS(=O)(=O)c2ccc(N)cc2)c1 | 12.2 (≈ 37.2 µM) | 
24 | Nc1cccc(S(=O)(=O)Nc2ccnn2-c2ccccc2)c1 | > 32 | 
25 | Nc1ccc(S(=O)(=O)Nc2ccnn2C2CCCCC2)cc1 | > 32 | 
26 | COc1ccc(-n2nccc2NS(=O)(=O)c2ccc(N)cc2)cc1 | 5.69 (≈ 16.5 µM) | IC50 (Vero): > 64 µg/mL; inhibition at 0.5 µM (CYP2C9): 9.1%; IC50 (Cytochrome P450 2C9): 11.5 µM
27 | Nc1ccc(S(=O)(=O)Nc2ccnn2-c2ccc(F)cc2)cc1 | 6.88 (≈ 20.7 µM) | IC50 (Vero): > 64 µg/mL; inhibition at 0.5 µM (CYP2C9): 45.7%
28 | O=C(c1ccc(S(=O)(=O)Nc2ccnn2-c2ccccc2)cc1)N1CCSCC1 | > 32 | 
29 | COc1cc(N)ccc1S(=O)(=O)Nc1ccnn1-c1ccccc1 | > 32 | 
30 | Nc1ccc(S(=O)(=O)Nc2ccnn2-c2cccc(F)c2)cc1 | 7.93 (≈ 23.9 µM) | 
31 | Nc1ccc(-c2ccc(S(=O)(=O)Nc3ccnn3-c3ccccc3)cc2)cc1 | > 32 | 
32 | CCc1cc(NS(=O)(=O)c2ccc(N)cc2)n(-c2ccccc2)n1 | > 32 | 
33 | Nc1ccc(S(=O)(=O)Nc2sccc2-c2ccccc2)cc1 | > 32 | 
34 | Cc1ccc(-n2nccc2NS(=O)(=O)c2ccc(N)cc2)cc1 | 7.33 (≈ 22.3 µM) | IC50 (Vero): > 64 µg/mL; inhibition at 0.5 µM (CYP2C9): 52.3%
35 | Nc1ccc(S(=O)(=O)Nc2ccnn2-c2ccc(Br)cc2)cc1 | 14.5 (≈ 37 µM) | 
36 | Nc1ccc(S(=O)(=O)Nc2ccnn2C2CCCC2)cc1 | > 32 | 
37 | NNC(=O)c1ccncc1 [ISONIAZID] | 0.02 (≈ 0.146 µM) | 
38 | Nc1ccc(S(=O)(=O)Nc2ccnn2-c2ccccc2)cc1 [SULFAPHENAZOLE] | 5.51 (≈ 17.5 µM) | IC50 (Vero): > 64 µg/mL; inhibition at 0.5 µM (CYP2C9): 48.3%
39 | Cc1cc(NS(=O)(=O)c2ccc(N)cc2)n(-c2ccccc2)n1 [SULFAZAMET] | 15.4 (≈ 46.8 µM) | inhibition at 0.5 µM (CYP2C9): 45%
